Data taken from ChEMBL document CHEMBL1781920, “Synthesis and antimicrobial activity of some new 4-hetarylpyrazole and furo[2,3-c]pyrazole derivatives” (2011).
In brackets after ≈: the same amount, converted by molar mass.

Key:
Assay type in all cases: functional
Botrytis fabae [1] = test: Antifungal activity against Botrytis fabae ATCC 14862 at 1 mg/ml after 48 hrs by agar-diffusion method; conditions: ATCC 14862, 48 h, read-out: IZ
Outline: (§1)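 Fungi were seeded at 10⁴ CFU/mL onto nutrient agar plates. Filter-paper disks carried compound dissolved in DMF at 1 mg/mL, two disks per plate, in triplicate, with a DMF-only control. After 48 h incubation at 37 °C, the average diameter of the growth-inhibition zone was read in mm.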

Bacillus thuringiensis [2] = test: Antibacterial activity against Bacillus thuringiensis ATCC 6051 after 24 hrs by serial dilution method; conditions: ATCC 6051, 24 h
Outline: (§2)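 Broth microdilution in Mueller–Hinton broth, run only for compounds giving zones >14 mm in the disk test. DMF stocks were diluted twofold from 500 to 3.125, and about 10⁶ CFU/mL bacteria were added per well. Sealed plates were kept at 37 °C for 24 h in a humid chamber. MIC was taken as the lowest concentration without visible turbidity.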

Pseudomonas aeruginosa [3] = test: Antibacterial activity against Pseudomonas aeruginosa ATCC 27853 after 24 hrs by serial dilution method; conditions: ATCC 27853, 24 h; outline: as §2
Bacillus subtilis [4] = test: Antibacterial activity against Bacillus subtilis ATCC 6633 at 1 mg/ml after 24 hrs by agar-diffusion method; conditions: ATCC 6633, 24 h, read-out: IZ
Outline: (§3)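 Agar disk diffusion on nutrient agar seeded with about 10⁶ CFU/mL of the test bacterium. Filter-paper disks were impregnated with compound in DMF at 1 mg/mL, two disks per plate, in triplicate. DMF alone served as control. Plates were incubated at 37 °C for 24 h, and the mean inhibition-zone diameter was recorded in mm.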

Bacillus subtilis [5] = test: Antibacterial activity against Bacillus subtilis ATCC 6633 after 24 hrs by serial dilution method; conditions: ATCC 6633, 24 h; outline: as §2
Escherichia coli [6] = test: Antibacterial activity against Escherichia coli ATCC 14169 after 24 hrs by serial dilution method; conditions: ATCC 14169, 24 h; outline: as §2
Fusarium oxysporum [7] = test: Antifungal activity against Fusarium oxysporum ATCC 16417 at 1 mg/ml after 48 hrs by agar-diffusion method; conditions: ATCC 16417, 48 h, read-out: IZ; outline: as §1
Fusarium oxysporum [8] = test: Antifungal activity against Fusarium oxysporum ATCC 16417 after 48 hrs by serial dilution method; conditions: ATCC 16417, 48 h
Outline: (§4)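 MICs were measured by microdilution in Sabouraud liquid medium, for compounds with disk zones >14 mm. DMF stocks were serially diluted twofold across 500–3.125. Sealed plates were incubated at 37 °C for 48 h in a humid chamber. The lowest concentration with no visible turbidity was recorded as the MIC.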

Bacillus thuringiensis [9] = test: Antibacterial activity against Bacillus thuringiensis ATCC 6051 at 1 mg/ml after 24 hrs by agar-diffusion method; conditions: ATCC 6051, 24 h, read-out: IZ; outline: as §3
Pseudomonas aeruginosa [10] = test: Antibacterial activity against Pseudomonas aeruginosa ATCC 27853 at 1 mg/ml after 24 hrs by agar-diffusion method; conditions: ATCC 27853, 24 h, read-out: IZ; outline: as §3
Escherichia coli [11] = test: Antibacterial activity against Escherichia coli ATCC 14169 at 1 mg/ml after 24 hrs by agar-diffusion method; conditions: ATCC 14169, 24 h, read-out: IZ; outline: as §3
Botrytis fabae [12] = test: Antifungal activity against Botrytis fabae ATCC 14862 after 48 hrs by serial dilution method; conditions: ATCC 14862, 48 h; outline: as §4
Bacillus thuringiensis [13] = test: Antibacterial activity against Bacillus thuringiensis ATCC 6051 after 24 hrs by serial dilution method relative to chloramphenicol
Bacillus subtilis [14] = test: Antibacterial activity against Bacillus subtilis ATCC 6633 after 24 hrs by serial dilution method relative to chloramphenicol

SMILES | zone of inhibition at 1000 µg/mL (Botrytis fabae [1]) [mm] | MIC (Bacillus thuringiensis [2]) [µg/mL] | MIC (Pseudomonas aeruginosa [3]) [µg/mL] | zone of inhibition at 1000 µg/mL (Bacillus subtilis [4]) [mm] | MIC (Bacillus subtilis [5]) [µg/mL] | MIC (Escherichia coli [6]) [µg/mL] | zone of inhibition at 1000 µg/mL (Fusarium oxysporum [7]) [mm] | MIC (Fusarium oxysporum [8]) [µg/mL] | zone of inhibition at 1000 µg/mL (Bacillus thuringiensis [9]) [mm] | zone of inhibition at 1000 µg/mL (Pseudomonas aeruginosa [10]) [mm] | zone of inhibition at 1000 µg/mL (Escherichia coli [11]) [mm] | MIC (Botrytis fabae [12]) [µg/mL] | Activity (Bacillus thuringiensis [13]) [%] | Activity (Bacillus subtilis [14]) [%]
Cc1nn(-c2ccccc2)c2c1/C(=N/c1ccccn1)CO2 | 20 | 25 (≈ 86.1 µM) | 6.25 (≈ 21.5 µM) | 26 | 25 (≈ 86.1 µM) | 6.25 (≈ 21.5 µM) | 16 | 100 (≈ 344 µM) | 25 | 15 | 38 | 50 (≈ 172 µM) |  | 
Cc1nn(-c2ccccc2)c2c1/C(=N/c1nnc[nH]1)CO2 | 19 | 6.25 (≈ 22.3 µM) | 100 (≈ 357 µM) | 38 | 6.25 (≈ 22.3 µM) | 100 (≈ 357 µM) | 15 | 100 (≈ 357 µM) | 38 | 16 | 15 | 50 (≈ 178 µM) |  | 
Cc1nn(-c2ccccc2)c2c1/C(=N/c1nc3ccccc3[nH]1)CO2 | 37 | 6.25 (≈ 19 µM) | 50 (≈ 152 µM) | 44 | 3.12 (≈ 9.49 µM) | 50 (≈ 152 µM) | 14 | 6.25 (≈ 19 µM) | 37 | 20 | 19 | 6.25 (≈ 19 µM) |  | 
Cc1[nH]n(-c2ccccc2)c(=O)c1C(=O)CN1CCCCC1 | 31 | 6.25 (≈ 20.9 µM) | 100 (≈ 334 µM) | 43 | 3.12 (≈ 10.4 µM) | 50 (≈ 167 µM) | 14 | 100 (≈ 334 µM) | 38 | 16 | 19 | 12.5 (≈ 41.8 µM) |  | 
Cc1[nH]n(-c2ccccc2)c(=O)c1C(=O)c1cc2ccccc2o1 | 19 | 6.25 (≈ 19.6 µM) | 12.5 (≈ 39.3 µM) | 38 | 6.25 (≈ 19.6 µM) | 100 (≈ 314 µM) | 26 | 25 (≈ 78.5 µM) | 37 | 33 | 15 | 50 (≈ 157 µM) | 50 | 50
Cc1[nH]n(-c2ccccc2)c(=O)c1C(=O)c1oc2ccccc2c1C | 15 | 6.25 (≈ 18.8 µM) | 50 (≈ 150 µM) | 37 | 6.25 (≈ 18.8 µM) | 25 (≈ 75.2 µM) | 15 | 100 (≈ 301 µM) | 37 | 19 | 27 | 100 (≈ 301 µM) | 50 | 50
CC(=O)c1cc(-c2c(C)[nH]n(-c3ccccc3)c2=O)oc1C | 26 | 6.25 (≈ 21.1 µM) | 50 (≈ 169 µM) | 42 | 3.12 (≈ 10.5 µM) | 100 (≈ 337 µM) | 20 | 50 (≈ 169 µM) | 37 | 18 | 15 | 25 (≈ 84.4 µM) |  | 
Cc1[nH]n(-c2ccccc2)c(=O)c1C1=Nc2ccccc2OC1 | 15 | 50 (≈ 164 µM) | 100 (≈ 328 µM) | 20 | 50 (≈ 164 µM) | 50 (≈ 164 µM) | 15 | 100 (≈ 328 µM) | 19 | 15 | 19 | 100 (≈ 328 µM) |  | 
Cc1[nH]n(-c2ccccc2)c(=O)c1C(=O)CN1CCOCC1 | 19 | 6.25 (≈ 20.7 µM) | 50 (≈ 166 µM) | 32 | 12.5 (≈ 41.5 µM) | 100 (≈ 332 µM) | 19 | 50 (≈ 166 µM) | 38 | 20 | 16 | 50 (≈ 166 µM) |  | 
Cc1[nH]n(-c2ccccc2)c(=O)c1C1=Nc2ccccc2NC1 | 20 | 100 (≈ 329 µM) | 50 (≈ 164 µM) | 19 | 50 (≈ 164 µM) | 100 (≈ 329 µM) | 15 | 100 (≈ 329 µM) | 15 | 19 | 15 | 50 (≈ 164 µM) |  | 
Cc1[nH]n(-c2ccccc2)c(=O)c1C1=Nc2ccccc2SC1 | 19 | 100 (≈ 311 µM) | 100 (≈ 311 µM) | 15 | 100 (≈ 311 µM) | 100 (≈ 311 µM) | 15 | 100 (≈ 311 µM) | 15 | 16 | 15 | 50 (≈ 156 µM) |  | 
CC(=O)OCC1=C(C(=O)O)N2C(=O)[C@@H](NC(=O)Cc3cccs3)[C@H]2SC1 [CEPHALOTHIN] |  | 6.25 (≈ 15.8 µM) | 6.25 (≈ 15.8 µM) | 36 | 6.25 (≈ 15.8 µM) | 6.25 (≈ 15.8 µM) |  |  | 37 | 37 | 38 |  |  | 
O=C(N[C@H](CO)[C@H](O)c1ccc([N+](=O)[O-])cc1)C(Cl)Cl [CHLORAMPHENICOL] |  | 3.12 (≈ 9.67 µM) | 6.25 (≈ 19.3 µM) | 42 | 3.12 (≈ 9.67 µM) | 6.25 (≈ 19.3 µM) |  |  | 44 | 38 | 37 |  |  | 
C[C@@H]1C[C@@H]([C@H](O)CC2CC(=O)NC(=O)C2)C(=O)[C@@H](C)C1 [CYCLOHEXIMIDE] | 42 |  |  |  |  |  | 43 | 3.12 (≈ 11.1 µM) |  |  |  | 3.12 (≈ 11.1 µM) |  | 
